Measurements from PMC10996840 (RSC Advances, 2024).
Several values for one entry are separate records, joined by “and”; a condition that tells them apart may be missing. Equal entries are not always repeated. Where two headings read alike, the source gives them in different places. Values belong to the molecule of their own block, whether it stands above or below them.

Experiments:
MCF-7 cells [1] = assay: DNA content flow cytometry cell cycle analysis; assay type: cell-based, human; conditions: MCF-7 cells treated at IC50 = 0.57 μM, 48 h
[2] = test system: P53, Bax, caspases-3,8,9, Bcl-2 and PIM-1 gene expression in MCF-7 cells; assay: RT-PCR of apoptosis-related genes; assay type: cell-based, human; conditions: MCF-7, IC50 = 0.57 μM, 48 h, normalized to β-actin, control = 1
Summary of the method: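 MCF-7 cells treated with test compound for 48 h, then taken for RT-PCR of apoptosis-related genes. Ct values were normalised to β-actin to give relative expression as fold change versus untreated control (set to 1). Values average three independent runs.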

HepG2 cells = assay: MTT cytotoxicity assay against HepG2 cells; assay type: cell-based, human
Summary of the method: (§1)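 Cells kept in RPMI-1640 with L-glutamine at 37 °C under 5% CO2. Plated at 5 × 10^4 cells per well in triplicate. Next day they received test compound at 0.01, 0.1, 1, 10 and 100 μM. Viability read by MTT. IC50 came from a nonlinear dose–response fit of % viability against concentration.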

MCF-10A cells = assay: MTT cytotoxicity assay against normal MCF-10A cells; assay type: cell-based; conditions: for IC50: Homo sapiens, MCF-10A, read-out: IC50 ± SD MCF-10A; for IC50 ± SD MCF-10A: MTT assay, normal MCF-10A cells, mean ± SD, n = 3
Summary of the method: as §1

PIM-1 kinase [3] = biological target: T1, PIM-1 kinase (Homo sapiens, UniProt P11309); assay: PIM-1 kinase inhibitory assay; assay type: biochemical; conditions: for % of PIM-1 inhibition: concentration not given
T1 sequence (P11309 whole entry): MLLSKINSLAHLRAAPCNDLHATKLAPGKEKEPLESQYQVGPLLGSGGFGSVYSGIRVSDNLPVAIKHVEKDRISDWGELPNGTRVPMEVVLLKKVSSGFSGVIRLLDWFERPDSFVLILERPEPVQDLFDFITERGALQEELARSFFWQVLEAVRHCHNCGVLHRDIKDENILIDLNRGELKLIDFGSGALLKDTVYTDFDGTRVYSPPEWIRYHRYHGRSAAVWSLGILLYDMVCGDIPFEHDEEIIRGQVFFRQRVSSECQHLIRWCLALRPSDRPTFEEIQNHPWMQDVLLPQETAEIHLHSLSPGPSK

MCF-7 cells [4] = assay: Annexin V/PI staining flow cytometry; assay type: cell-based, human; conditions: MCF-7 cells treated at IC50 = 0.57 μM, 48 h
Summary of the method: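 MCF-7 cells seeded at 3–5 × 10^5 per well, incubated overnight, then exposed to test compound for 48 h. Supernatant and cells collected and rinsed in ice-cold PBS. Resuspended in annexin binding buffer (CaCl2, NaCl, Hepes/NaOH, pH 7.4) with annexin V-FITC (1:100) and PI (10 μg mL−1), kept 30 min in the dark, then analysed on a FACSCalibur flow cytometer.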

PIM-1 kinase [5] = biological target: T1, PIM-1 kinase; conditions: read-out: IC50 ± SD PIM-1 kinase inhibition; previously reported value ref 32; cited from earlier work
[6] = read-out: IC50 ± SD HepG2, MTT assay, liver cancer HepG2 cells, mean ± SD, n = 3

IC50 (PIM-1 kinase [3]): 0.0114 ± 0.00013 µM | % of PIM-1 inhibition (PIM-1 kinase [3]): 97.8 ± 1.8%
SMILES: N#Cc1c(-c2ccc(Cl)cc2)c2c(=O)[nH]c(-c3ccc(Cl)cc3Cl)nc2n(C2CCCCC2)c1=O [Compound 4, 5-(4-Chlorophenyl)-8-cyclohexyl-2-(2,4-dichlorophenyl)-4,7-dioxo-3,4,7,8-tetrahydropyrido[2,3-d]pyrimidine-6-carbonitrile]
cell population at G2/M phase (MCF-7 cells [1]; control 18.86%): 4.47% | cell population at G1 phase (MCF-7 cells [1]; control 48.37%): 56.36% | Bax gene expression fold change [2]: 6.7 fold | Bcl-2 gene expression fold change [2]: 0.11 fold | P53 gene expression fold change [2]: 7.9 fold | PIM-1 gene expression fold change [2]: 0.31 fold | caspase-3 gene expression fold change [2]: 11.2 fold | caspase-8 gene expression fold change [2]: 1.23 fold | caspase-9 gene expression fold change [2]: 8.9 fold | IC50 (HepG2 cells; [6]): 1.13 ± 0.19 µM | IC50 (MCF-10A cells): 47.6 ± 3.1 µM | IC50 ± SD MCF-10A (MCF-10A cells): non-toxic | early apoptosis (Q4) (MCF-7 cells [4]): 22.11% | increase of cell apoptosis versus untreated control (MCF-7 cells [4]): 58.29 fold and 58.3 fold | late apoptosis (Q2) (MCF-7 cells [4]): 14.03% | total apoptosis (MCF-7 cells [4]; untreated control 0.62%): 36.14%

IC50 (PIM-1 kinase [3]): 0.0346 ± 0.00018 µM | % of PIM-1 inhibition (PIM-1 kinase [3]): 89.6 ± 2.1%
SMILES: N#Cc1c(-c2ccc(Cl)cc2)c2c(=O)[nH]c(CCl)nc2n(C2CCCCC2)c1=O [Compound 6, 2-(Chloromethyl)-5-(4-chlorophenyl)-8-cyclohexyl-4,7-dioxo-3,4,7,8-tetrahydropyrido[2,3-d]pyrimidine-6-carbonitrile]
IC50 (MCF-10A cells): 43.5 ± 2.9 µM | IC50 ± SD MCF-10A (MCF-10A cells): non-toxic

SMILES: N#Cc1c(-c2ccc(Cl)cc2)c2c(=O)[nH]cnc2n(C2CCCCC2)c1=O [Compound 9, 5-(4-Chlorophenyl)-8-cyclohexyl-4,7-dioxo-3,4,7,8-tetrahydropyrido[2,3-d]pyrimidine-6-carbonitrile]
IC50 (HepG2 cells; [6]): 4.6 ± 0.34 µM

IC50 (PIM-1 kinase [3]): 0.0172 ± 0.0002 µM | % of PIM-1 inhibition (PIM-1 kinase [3]): 94.6 ± 2.1%
SMILES: N#Cc1c(-c2ccc(Cl)cc2)c2c(=O)[nH]c(=S)[nH]c2n(C2CCCCC2)c1=O [Compound 10, 5-(4-Chlorophenyl)-8-cyclohexyl-4,7-dioxo-2-thioxo-1,2,3,4,7,8-hexahydropyrido[2,3-d]pyrimidine-6-carbonitrile]
IC50 (MCF-10A cells): ≥ 50 µM | IC50 ± SD MCF-10A (MCF-10A cells): non-toxic

IC50 (PIM-1 kinase [3]): 0.0214 ± 0.00024 µM | % of PIM-1 inhibition (PIM-1 kinase [3]): 92.1 ± 1.9%
SMILES: N#Cc1c(-c2ccc(Cl)cc2)c2c(=O)[nH]nnc2n(C2CCCCC2)c1=O [Compound 11, 5-(4-Chlorophenyl)-8-cyclohexyl-4,7-dioxo-3,4,7,8-tetrahydropyrido[2,3-d][1,2,3]triazine-6-carbonitrile]
IC50 (MCF-10A cells): ≥ 50 µM | IC50 ± SD MCF-10A (MCF-10A cells): non-toxic

SMILES: N[C@H]1CC[C@H](Nc2nc(Nc3cccc(C(F)(F)F)c3)c3c(=O)[nH]ccc3n2)CC1 [SKI-O-068]
IC50 (PIM-1 kinase [5]): 0.123 ± 0.014 µM

SMILES: CN[C@@H]1C[C@H]2O[C@@](C)([C@@H]1OC)n1c3ccccc3c3c4c(c5c6ccccc6n2c5c31)C(=O)NC4 [Staurosporine, reference compound]
IC50 (HepG2 cells; Homo sapiens, HepG2, read-out: IC50 ± SD HepG2): 5.07 ± 0.36 µM
